# TRPC4 agonist = TRPC4 (mouse) channel activation; HEK293 TRPC4beta/mu-opioid, Fluo4 calcium fluorescence; stronger effect = higher value; B-score at 10 µM; actives 0.49% (n = 310,000);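 active = B-score above 5 SD of library B-scores, and initial fluorescence ratio not above library mean plus 5 SD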;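 note: positive B-score marks a calcium rise read as TRPC4 activation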
#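 Assay system: HEK293 stable line with TRPC4beta plus mu-opioid receptor; schedule: 45 min room-temperature Fluo4 loading, 110 s read; technique: kinetic Fluo4 calcium fluorescence; evaluation: integrated baseline-normalised fluorescence ratio, converted to per-well B score; controls: buffer (low) and maximal DAMGO (high)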
# TRPC6 inhibitor = mouse TRPC6 channel inhibition; Q61143; HEK293-TRPC6, membrane potential dye, ACh-evoked depolarization; stronger effect = lower value; B-score at 10 µM; actives 1.1% (n = 310,000); AID 2553;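 active = B-score under library mean minus 3 SD, initial fluorescence not abnormally high, positive integrated signal ratio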;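 note: B-score derived from integrated fluorescence ratio over the kinetic read; more negative B-score means stronger inhibition of depolarization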
# Target sequence (Q61143 whole entry, looked up): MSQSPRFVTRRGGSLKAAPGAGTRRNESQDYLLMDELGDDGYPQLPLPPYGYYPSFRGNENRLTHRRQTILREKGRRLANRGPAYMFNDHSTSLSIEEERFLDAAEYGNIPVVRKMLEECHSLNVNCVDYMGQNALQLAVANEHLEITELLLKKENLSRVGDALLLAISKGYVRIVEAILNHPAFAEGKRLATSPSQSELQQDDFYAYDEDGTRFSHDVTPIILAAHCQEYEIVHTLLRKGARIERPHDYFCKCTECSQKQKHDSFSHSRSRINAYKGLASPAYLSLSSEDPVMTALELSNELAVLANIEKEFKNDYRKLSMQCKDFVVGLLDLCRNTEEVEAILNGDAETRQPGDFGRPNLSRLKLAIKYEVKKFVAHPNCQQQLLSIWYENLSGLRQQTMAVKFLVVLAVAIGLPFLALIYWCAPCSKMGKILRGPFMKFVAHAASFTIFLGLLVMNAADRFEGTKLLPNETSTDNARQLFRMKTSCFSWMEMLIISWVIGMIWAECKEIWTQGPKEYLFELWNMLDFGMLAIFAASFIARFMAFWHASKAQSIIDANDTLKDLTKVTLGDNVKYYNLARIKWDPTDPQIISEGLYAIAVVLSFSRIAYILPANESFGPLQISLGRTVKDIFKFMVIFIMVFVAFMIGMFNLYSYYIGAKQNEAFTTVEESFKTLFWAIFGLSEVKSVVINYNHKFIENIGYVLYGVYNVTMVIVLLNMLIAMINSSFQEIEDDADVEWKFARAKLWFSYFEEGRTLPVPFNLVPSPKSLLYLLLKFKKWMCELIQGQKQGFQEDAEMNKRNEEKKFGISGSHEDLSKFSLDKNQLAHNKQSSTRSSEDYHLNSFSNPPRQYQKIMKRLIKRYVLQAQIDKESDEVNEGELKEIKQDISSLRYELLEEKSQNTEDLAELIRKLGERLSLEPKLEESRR
# TRPC6 act = mouse TRPC6 channel activation | HEK293-TRPC6 membrane potential dye fluorescence; stronger effect = higher value | B-score at 10 µM | actives 0.13% (n = 310,000) | AID 2550;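 active = B-score of the integrated fluorescence ratio above library mean plus 3 SD, and starting fluorescence ratio within library mean plus 5 SD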;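 note: higher score means more depolarization so channel activation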
# TRPC4 block = TRPC4 (mouse) channel inhibition | AID 2247 | HEK293 TRPC4beta/mu-opioid, DAMGO-evoked Fluo4 calcium flux; stronger effect = lower value | B-score at 10 µM | actives 0.39% (n = 300,000) | Q9QUQ5;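 active = B-score over 3 SD under the library average, no early fluorescence shift, positive overall ratio signal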
#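 Material: HEK293 cells with stable TRPC4beta plus mu-opioid receptor expression / Probe or stimulus: DAMGO in two steps, submaximal then maximal / Compound: single concentration per test compound / Technique: kinetic Fluo4 fluorescence imaging of calcium influx / Read-out: per-well B score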
# TRPC4 potent = TRPC4 (mouse) allosteric potentiation; HEK293 TRPC4beta/mu-opioid, DAMGO EC20, Fluo-4 Ca2+ flux; stronger effect = higher value; B-score at 10 µM; actives 0.42% (n = 310,000);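 active = B-score of calcium response area above 5 SD of library B-scores, with initial fluorescence ratio within 5 SD of library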;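 note: B-score of integrated fluorescence ratio over time as area under calcium response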
# * = called active by the depositor; i = inactive. Only some compounds are listed: those with a hit (about 2.3% of all), similar ones and a draw of the others.
SMILES,TRPC4 agonist,TRPC6 inhibitor,TRPC6 act,TRPC4 block,TRPC4 potent
O=C(NCc1ccccc1)C(c1ccncc1)N(C(=O)c1csnn1)C1CC1 (stereo not given),i,i,i,i,i
Cc1cccc(OCC(=O)Nc2ccccc2N2CCN(C)CC2)c1,i,i,i,i,i
COc1ccc(OC)c(/C=C/C(=O)c2ccc3c(c2)OCCO3)c1,i,i,i,i,i
CC(C)(C)c1ccccc1OCC(=O)NCCCn1ccnc1,55*,i,i,i,i
O=C(COc1ccc(S(=O)(=O)N2CCCC2)cc1Cl)N1CCN(c2ccccc2)CC1,i,i,i,i,10*
Cc1nc(NCCc2cnc[nH]2)c2oc3ccccc3c2n1,82*,i,i,i,i
CCOc1cc(CNCc2cccs2)ccc1OCC(=O)NC(C)(C)C,i,i,i,-6*,i
CC(C)Cn1c(O)c(N=NC(=O)c2cccc(S(=O)(=O)N3CCCCC3)c2)c2ccccc21,i,i,i,i,17*
COc1ccc(CN2CCCC(C(=O)c3cccc(C(F)(F)F)c3)C2)cc1O (stereo not given),62*,i,i,-8*,i
CCOc1ccc2[nH]c(C)c(CN3CCOCC3)c(=O)c2c1,i,i,i,i,i
COn1c(-c2ccc(C)cc2)nc2ncccc21,i,i,i,i,i
CCc1cc(CNC(=O)c2ccc(OC3CCN(C(C)=O)CC3)c(OC)c2)on1,i,i,i,i,i
O=C(CSc1nnc(-c2ccc(Cl)cc2Cl)n1C1CCCCC1)NC1CCS(=O)(=O)C1 (stereo not given),i,i,i,-6*,i
CCn1c(=S)sc2c(=O)n(CC(=O)NCCCc3ccccc3)c(C)nc21,i,i,i,i,i
COc1ccccc1-c1cc(C(=O)N2CCN(c3ccccc3OC)CC2)no1,i,i,i,-6*,i
NC(CCCCc1ccccc1)c1cccc2ccccc12 (stereo not given),i,-7.9*,i,i,i
O=c1[nH]c(SCc2ccccc2)nc2[nH]ncc12,i,i,i,i,i
O=C1CSC(=Nc2ccc(Cl)cc2)N1Cc1ccco1,i,i,i,i,i
CCN(CC)CCOC(=O)c1cccc(OC)c1,80*,i,i,i,i
COc1ccc(C(CNC(=O)Cc2ccccc2Cl)N2CCCCC2)cc1 (stereo not given),i,i,i,i,i
COc1ccc(CNC(=O)CN(C(=O)CCC(=O)Nc2nccs2)c2ccc3c(c2)OCO3)cc1,i,i,i,i,i
O=C(Nc1nnc(-c2ccc3c(c2)CCCC3)o1)c1ccccc1Cl,i,i,i,i,i
CC(C)Cc1cc(CN2CCCC(CO)(Cc3cccc(Cl)c3)C2)[nH]n1 (stereo not given),i,i,i,-10*,i
COc1ccccc1-n1cc(CN2CCCC(CO)(Cc3cccc(Cl)c3)C2)cn1 (stereo not given),i,i,i,-5*,i
COc1ccc(-n2c3c(cc(C(=O)NCc4ccco4)c2=O)C(=O)CC(C)(C)C3)cc1,i,i,i,-7*,i
SMILES,TRPC4 agonist,TRPC6 inhibitor,TRPC6 act,TRPC4 block,TRPC4 potent
CC(C)(c1ccccc1)c1ccc(OCC(O)CNC2CCN(Cc3ccccc3)CC2)cc1 (stereo not given),92*,i,i,i,i
COc1ccc(CSc2nc(O)cc(=O)n2CC(C)C)cc1F,i,i,i,i,i
Cc1ccc(-n2ncc(C(=O)Nc3cc(Cl)ccc3Cl)c2C2CCNCC2)cc1,i,i,i,i,i
CC1=NNC(=O)/C1=C\c1cn(-c2ccccc2)nc1-c1ccccc1,i,i,i,i,10*
Cc1[nH]nc(N)c1N=Nc1ccc(Br)cc1,i,-5.6*,i,i,i
CCCn1c(N)c(NCCN2CCOCC2)c(=O)[nH]c1=O,i,i,i,i,i
Cc1ccc(C)c(NS(=O)(=O)c2c(C)nn(C)c2C)c1,i,i,i,i,i
COC(=O)[C@@]12CCCCN1[C@H](c1ccc(-c3cccc(Cl)c3)cc1)[C@H]1C(=O)N(C)C(=O)[C@H]12,i,i,i,i,i
COc1ccc(OC)c(CN2CCN(C(=O)CN3C(=O)NC4(CCCC4)C3=O)CC2)c1,i,i,i,i,i
CCCCn1c(N)c(N(CC(C)C)C(=O)COC(=O)Cc2c(C)nc3ccccc3c2C)c(=O)[nH]c1=O,i,i,i,i,i
O=C(NCCc1ccccn1)C(F)(F)C(F)(F)C(F)(F)C(F)(F)C(F)(F)C(F)F,128*,i,i,i,i
Cc1ccc(C(C(=O)NC(C)(C)C)N(C(=O)CCC(=O)Nc2ccccn2)c2ccccc2F)cc1 (stereo not given),i,i,i,-8*,i
CN1CCC(NC(=O)c2ccncc2)CC1,i,i,i,i,i
O=C(NC(=S)N(CCO)Cc1ccccc1)c1ccc(S(=O)(=O)N2CCCC2)cc1,i,i,i,i,i
CCOC(=O)c1c(CN2CCCCC2)n(C)c2cc(Br)c(O)cc12,i,i,i,i,i
O=C(CC1=NCCNC(c2ccccc2)C1)c1ccccc1O (stereo not given),i,i,i,i,10*
CC1(c2ccc(OC(F)F)cc2)NC(=O)N(CC(=O)Nc2ccc3c(c2)OCO3)C1=O (stereo not given),89*,i,i,i,12*
O=C(Cc1cccc2ccccc12)Nc1ccc(Br)cc1C(=O)O,i,i,i,-7*,i
Cc1csc2c(N3CCN(C(=S)Nc4ccc(C(F)(F)F)cc4)CC3)ncnc12,145*,i,i,i,i
COc1cc(OC)c(C2N(C)c3ccccc3N2C)cc1OC,i,i,i,-6*,i
CC1(C2CC(C(F)(F)F)n3nc(C(=O)O)cc3N2)CC1 (stereo not given),i,i,i,i,i
O=C(Nc1nnc(-c2ccc(F)cc2)o1)c1cc(Cl)sc1Cl,220*,i,i,i,i
S=c1[nH]nc(-c2ccncc2)n1/N=C/C(Cl)=C\c1ccccc1,i,i,i,i,12*
OC1(c2cccs2)CN(c2ccc(Br)cc2)C2=[N+]1CCCS2 (stereo not given),i,i,i,i,i
COc1ccc(C2CC(=O)c3cnc(N4CCN(Cc5ccccc5)CC4)nc3C2)cc1 (stereo not given),i,i,i,i,19*

# High-throughput results as filed in PubChem BioAssay.
